Hit rate of the full screen: of about 2,500 compounds, about 460 (18%) were called active.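 The calls were made as follows: active = mean activation above a cutoff of low control average plus 3 SD from the earlier screen (cut at about 12% in these data); inactive = the rest.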 These entries were drawn from the full list.

A short description of this test: IANBD-channel fluorescence artefacts in buffer – biochemical, artefact control for cardiac RTF calcium sensitizer project, confirmation (AID 504382). The conditions noted are these: IANBD fluorescence interference counterscreen, EC20 Ca2+, at 7.2 µM, active compounds read high, scaled: EC20 calcium 0, EC100 calcium 100. In outline:
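Medium: MOPS buffer, 190 mM, with KCl, MgCl2, EGTA, NTA, DTT, pH 7.20; Dosing: one dose of 7.2 µM, 0.7% DMSO; Probe or stimulus: calcium at EC20 level, 0.472 mM final; Incubation: 15 min, 25 °C; Evaluation: compound fluorescence interference relative to control well signal range; Signal: fluorescence, 480/540 nm.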
Background: Counterscreens check selectivity or assay interference.
Take `CCc1ccccc1SCc1noc(C(=O)NCC2CCCO2)c1C(=O)O` (centres undefined): the fluorescence artifact activation is 0.19% (inactive).
With `COC(=O)c1ccc(S(=O)(=O)N2CCC(O)CC2)n1C` the figure was 4.73% (inactive).
For the molecule `Cn1cc(/C=C2\SC(=S)N(NC(=O)c3ccccc3)C2=O)c2ccccc21`, the fluorescence artifact activation is 2.64% (inactive).
Turning to `O=C(NCC1CCCO1)c1ccc2c(c1)C(=O)N(c1cccc([N+](=O)[O-])c1)C2=O` (centres undefined), the fluorescence artifact activation is 14% (active).
As for `CN(/N=C/c1ccc(N(C)C)cc1)C1=NS(=O)(=O)c2ccccc21`, the figure is 6.25% (inactive); as for `CCOC(=O)N1CCC(Nc2nc3ccccc3nc2NS(=O)(=O)c2ccc(Cl)cc2)CC1`, -0.02% (inactive).
For the molecule `S=C(Nc1ccc(Cl)cc1)N(CCCN1CCOCC1)Cc1ccco1`, the fluorescence artifact activation is 0.04% (inactive).
Consider `CCCOc1ccc(-c2nn(-c3ccccc3)cc2/C=C2\SC(N)=NC2=O)cc1`, for which the fluorescence artifact activation was 0.02% (inactive).
As for `COc1ccc(OC)c(NC(=O)CNC(=O)Cn2c(C)cc3ccccc3c2=O)c1`, the figure is 1380% (active).
In the case of `C=CCn1c(COc2cccc(C)c2)nnc1SCn1nnc2ccccc2c1=O`, the fluorescence artifact activation was 0.03% (inactive).
On to `NS(=O)(=O)c1ccc(N2N=C(c3ccccc3)CC2c2ccccc2)cc1` (centres undefined), for which the fluorescence artifact activation was 15.1% (active).
For the molecule `CC(C(=O)O)N1C(=O)/C(=C/c2cccn2C)SC1=S` (centres undefined), the fluorescence artifact activation is 6.16% (inactive).
As for `O=C(Cc1ccccc1)Nn1c(O)c(/C=C2\C=Nc3ccccc32)sc1=S`, the fluorescence artifact activation is 29.4% (active).
With `O=C(N/N=C/c1c(O)ccc2ccccc12)c1cccc(C(F)(F)F)c1` the figure was 53.1% (active); with `Brc1ccc(C2=CC(c3cccs3)n3ncnc3N2)cc1` (centres undefined), 0.13% (inactive); with `CCOC(=O)CCC(=O)NCc1ccc2c(c1)cc(C)n2C`, 0.01% (inactive).
For the molecule `COc1ccc(NC(=O)CSc2ccc3c4c(cccc24)C(=O)c2ccccc2-3)cc1`, the fluorescence artifact activation was 0.08% (inactive).
With `Cc1ccc(C(=O)NN2C(=O)/C(=C/c3cn(C)c4ccccc34)SC2=S)cc1` the figure was 7.41% (inactive).
As for `COc1cc2cc(CN(Cc3cccnc3)C(=O)NCc3ccccc3)c(=O)[nH]c2cc1OC`, the figure is 116% (active); as for `CCOC(=O)c1cn(-c2ccc(F)c(F)c2F)c2c(F)c(F)c(F)cc2c1=O`, 0.24% (inactive); as for `Cc1ccc(-n2c(C)cc(C(=O)COC(=O)c3ccc[nH]c3=O)c2C)cc1`, -0.02% (inactive).
With `CC1(C)CC(=O)c2sc(NC(=O)Cc3cccs3)nc2C1` the figure was 0.43% (inactive); with `O=C(CNCc1cccs1)Nc1ccc(S(=O)(=O)N2CCCCC2)cc1`, 15.8% (active).
With `COC(=O)CN1C(=S)N(c2ccc(OC)cc2)C(=O)/C1=C/c1ccc(N2CCOCC2)cc1`, the fluorescence artifact activation was -0.04% (inactive).
With `O=C(Nc1cccc2c1N(C(=O)c1ccco1)CCC2)c1ccco1` the figure was 5.02% (inactive).
Turning to `CC1(C)C([N+](=O)[O-])C(c2ccc(F)cc2)NC(c2ccc(F)cc2)C1[N+](=O)[O-]` (centres undefined), the fluorescence artifact activation was -0.04% (inactive).
As for `Cc1ccccc1N1C(=O)c2cccc3c(N(C)CCO)ccc(c23)C1=O`, the figure is -0.04% (inactive); as for `CCOc1ccc(NC(=O)/C(C#N)=C/c2ccc(N3CCCC3)c(C)c2)cc1`, 0.06% (inactive).
As for `COc1ccc(Cc2n[nH]c(=O)c3ccccc23)cc1OC`, the figure is 0.32% (inactive); as for `O=C(O)C1CCCCC1C(=O)Nc1ccc(-c2ccccc2)cc1` (centres undefined), 0.17% (inactive).
With `CC1=CC(=C(C#N)C#N)C=C(C)N1Cc1ccc(Cl)cc1` the figure was 10.8% (inactive); with `Cc1ccc(C(=O)N/C(=C/c2ccc(-c3ccc([N+](=O)[O-])cc3)o2)C(=O)NCCCN(C)C)cc1`, 0.29% (inactive); with `COc1ccc(/C=C2\Oc3cc(OCC(=O)N4CCC[C@H]4C(=O)O)ccc3C2=O)c(OC)c1`, 5.17% (inactive).
Take `CN1CCC/C1=C1/C(=O)N(c2ccccc2)N=C1NC(=O)Nc1cccc(Cl)c1`: the fluorescence artifact activation was 0.05% (inactive).
As for `Cc1cccc(NC(=O)c2ccc(C(=O)c3ccccc3)cc2)n1`, the figure is 1.13% (inactive).
As for `COc1cc(OC)c(OC)cc1/C=C1/Cc2ccccc2C1=O`, the fluorescence artifact activation was -0.02% (inactive).
With `O=C(NCc1cccc(F)c1)c1cccc2c1C(=O)c1ccc(N3CCCC3)cc1S2(=O)=O` the figure was -0.02% (inactive); with `CN(C)C=NC(=O)c1cc(C(=O)c2ccccc2Cl)c[nH]1`, 0.08% (inactive); with `CC/C(=N/Nc1cccc(C)c1)c1cnnc(SC)n1`, 3.63% (inactive).
With `O=C1c2cccc3c(O)ccc(c23)C(=O)N1Cc1ccccc1`, the fluorescence artifact activation was 11.9% (active).
With `COc1cc(/C=C/C(=O)CC(=O)/C=C/c2ccc(O)c(OC)c2)ccc1O` the figure was 0.15% (inactive); with `CCOC(=O)C(C)(C)Sc1nc2c(cnn2-c2ccc(Cl)cc2)c(=O)[nH]1`, 71.5% (active).
As for `Cc1noc(NS(=O)(=O)c2ccc(NC(=O)CSc3nc4c(cc3C#N)CCC4)cc2)c1C`, the figure is 0.31% (inactive).
As for `COc1ccc(-n2nc3c(N4CCC(C(=O)NCc5ccco5)CC4)nnc(C)c3c2C)cc1`, the figure is 0.15% (inactive); as for `Cc1cc2cc(C=C(C#N)C#N)c(Cl)nc2cc1C`, -0.03% (inactive); as for `C[C@@H](NC(=O)c1ncn(C)c1C(=O)N[C@H](C)c1ccccc1)c1ccccc1`, 0% (inactive).
As to `CC(C(=O)N1CCc2ccccc2C1)N1C(=O)c2ccccc2C1=O` (centres undefined), the fluorescence artifact activation is 0.12% (inactive).
Regarding `COc1ccc(CNC(=O)c2sc(=S)n(-c3ccccc3)c2N)cc1`, the fluorescence artifact activation is 9.19% (inactive).
Turning to `CN(N=Nc1nc[nH]c1C(=O)NN)C1CCCCC1`, the fluorescence artifact activation was 0.38% (inactive).
As for `N#CC1(NC(=O)CN2CCN(S(=O)(=O)c3ccccc3F)CC2)CCCC1`, the figure is -0.12% (inactive); as for `Brc1ccc(-c2cnnc(N3CCCC3)n2)cc1`, 66.5% (active).
With `O=C(NCc1ccccc1)C1(c2cccc(F)c2)CCCC1`, the fluorescence artifact activation was 0.26% (inactive).
`CCCCCCN1C=CC(=C/C=C(\C#N)C(=O)OCC)C=C1`: the fluorescence artifact activation is 168% (active).
With `O=C(Nc1nc(-c2nc3ccccc3s2)cs1)C1COc2ccccc2O1` (centres undefined) the figure was 11.1% (inactive); with `CC(C)(C)OC(=O)NCCCC[C@@H](C(=O)N1CCN(C(=O)OC(C)(C)C)CC1)n1cc(CCC(=O)O)nn1`, 0.16% (inactive); with `CN1CCN(C(=O)c2cc3ccccc3[nH]2)CC1`, -0.01% (inactive).
With `COc1ccccc1C(=O)Nc1nnn(C)n1` the figure was -0.09% (inactive); with `CC(C)(C)c1ccc(C(=O)N/C(=C\c2cccs2)C(=O)NCc2ccco2)cc1`, 0.07% (inactive).
On to `Cc1ccc2c(c1)[C@H]1[C@H](CO2)[C@H](c2ccccc2)[C@]2(C)C(=O)N(Cc3ccc(F)cc3)CC(=O)N12`, for which the fluorescence artifact activation is 0.19% (inactive).

For the origin of these results see PubChem BioAssay AID504382 (The Scripps Research Institute Molecular Screening Center, 2011).
